eIF2B yeast act = modulators of yeast eIF2B activity | S. cerevisiae eIF2B-epsilon R284H, GCN4-lacZ luminescence | inhibition, % at 25 µM (by protocol) | hit rate 0.91% among 27,000 | AID 688;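 active means mutant luminescence inhibited past about 50% while wild type luminescence and mutant growth stay under set limits, limit read from the data; inconclusive means mutant versus wild type luminescence inhibition gap past a set limit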
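Assay system: yeast eIF2B-epsilon R284H mutant carrying GCN4–beta-galactosidase fusion / Buffer or medium: YPD / Incubation: 16 h growth with compound at 30 °C, 90 min Beta-Glo step / Detection: Beta-Glo luminescence after Z-buffer lysis, growth by 595 nm absorbance / Read-out: % inhibition of reporter signal and growth versus controls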
Yeast growth tox = Inhibits yeast growth, turbidity readout | S. cerevisiae wild-type growth, A595 turbidity, 16 h | growth inhibition, % at 25 µM (by protocol) | hit rate 0.3% among 30,000 | AID 685;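 active means mutant and wild-type yeast strains alike exhibit over 30% growth inhibition; inconclusive means a strain exceeds 50% while the second remains under 30%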;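 further: 0% = untreated cell controls and 100% = YPD media blanks without cells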
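system = S. cerevisiae wild-type or eIF2Bepsilon-R284H mutant strain | buffer or medium = YPD medium | dosing = one dose, 25 µM compound, 0.2% DMSO | schedule = 16 h at 30 °C | measured by = A595 turbidity | evaluation = growth inhibition (%) versus cell controls and blanks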
The depositor's hits bear a star; ? = inconclusive; . = no result shown. In the library only some 1.1% were active in any assay of this set; here they are far more common.

SMILES	eIF2B yeast act	Yeast growth tox
COc1ccc(-c2cc3nc(C)cc(N)n3n2)cc1	82.4*	-13.8
CCOc1ccc(-n2nc(C(=O)N3CCN(CC)CC3)c3ccccc3c2=O)cc1	-18.4	-21.4
CCOc1ccc(-n2nc(C(=O)N3CCOCC3)c3ccccc3c2=O)cc1	58.9*	-11.1
COCC(=O)Nc1ccccc1NC(C)=O	24.3	3.6
Cn1nnnc1SCCNCc1cccc2ccccc12	34.1	12.6
Cc1ccc(-n2c(N)c(C(N)=O)sc2=S)c(C)c1	-13.4	5.5
CCOc1cc(-c2nc(-c3cc(OC)c(OC)c(OC)c3)no2)cc(OCC)c1OCC	4.3	-15.7
CCCn1c(SCC(=O)Nc2nc3c(s2)CCCC3)nc2c1c(=O)n(C)c(=O)n2C	55.4*	-34.6
CCC(C)(C)n1nnnc1C(C(C)C)N(CCN1CCOCC1)Cc1cc2cccc(C)c2[nH]c1=O (stereo unspecified)	.	3.9
COc1ccc(Cl)cc1NC(=O)C(=O)NC1CCCCCC1	18.7	12.5
CC1CCCN(c2nc3c(c(=O)n(C)c(=O)n3C)n2Cc2ccccc2)C1 (stereo unspecified)	20.3	3.4
CC(C)c1cc(NCC2CCCO2)n2c(nc3ccccc32)c1C#N (stereo unspecified)	.	-3.9
CCOC(=O)CN(C(=O)Cn1nnc(-c2ccc(OC)cc2)n1)C(C(=O)NC1CCCC1)c1ccc(F)cc1 (stereo unspecified)	17.4	16.2
COC(=O)c1sc(NC(=O)Cc2cccs2)nc1C	17.1	3.8
CCOc1ccccc1N/C=C/C(=O)C(C)(C)C	.	-8.4
NC(=S)N/N=C/c1ccc(-c2ccc(Cl)c(Cl)c2)o1	43.5	30.0*
COc1cc2[nH]c(=S)n(C3CCCC3)c(=O)c2cc1OC	3.4	32.3*
CC(C)NC(=O)CN1CCC(O)(c2ccccc2)CC1	-23.4	?
CC(C)(Oc1ccc(Cl)cc1)C(=O)NCc1ccco1	21.9	28.6
CCOc1ccc(C2C(C#N)=C(N)N3C(=C2C#N)Sc2ccccc23)cc1 (stereo unspecified)	53.5*	0.3
CC(C)CCn1c(=O)c2ccccc2c2ccccc2c1=O	16.6	10.0
COc1cccc(C2/C(=C(\O)c3c(C)nc4c(C)cccn34)C(=O)C(=O)N2CCCN(C)C)c1OC (stereo unspecified)	13.2	1.3
CCC(=O)N(Cc1cc(=O)[nH]c2ccccc12)c1cccc(C)c1	51.2*	-20.3
COc1cc(OC)c(-c2nn3c(-c4ccncc4)nnc3s2)cc1OC	-0.5	-27.0
Cc1c(C(=O)N2CCN(c3ccccc3F)CC2)sc2nc(-c3ccccc3)cn12	60.0*	10.6
SMILES	eIF2B yeast act	Yeast growth tox
Cc1cc(C)n(-c2ccc(C(=O)NC3=NCCS3)cc2)n1	22.7	11.6
Cc1nc(N2CCN(c3ccccc3)CC2)c2c3c(sc2n1)CCC3	-3.3	-0.4
O=S(=O)(NCCc1ccccc1F)c1cccc(S(=O)(=O)N2CCOCC2)c1	-23.6	-5.5
CCN1CCN(c2cc(-c3ccccc3)nc3cc(-c4cccc(F)c4)nn23)CC1	53.2*	.
Cc1ccc(Cn2ccc(NC(=O)CCSc3nc(-c4ccco4)cc(C(F)(F)F)n3)n2)cc1	-17.9	12.9
CC(Sc1nc(NCc2ccccc2)nc(N2CCOCC2)n1)C(=O)Nc1ccccc1 (stereo unspecified)	24.1	-20.3
O=S1(=O)CC/C(=N\O)c2ccccc21	.	10.9
COc1ccc(C(=O)N2CCCCC2)cc1S(=O)(=O)Nc1cccc(C(=O)O)c1	0.6	1.4
CN(C)c1[nH]c(=O)c(C#N)c2c1CCN2Cc1ccccc1	18.2	4.1
Cc1cc(C)n2nc(SCCC(=O)NCCc3ccccc3)nc2n1	12.4	22.1
O=C1CC(N2CCN(Cc3ccccc3)CC2)C(=O)N1c1ccc2c(c1)OCCO2 (stereo unspecified)	-3.8	5.0
COc1ccc(C(=O)OC(COc2ccccc2)Cn2ccnc2)cc1 (stereo unspecified)	75.9	68.3*
CCC(=O)OCCNc1cc(Sc2nc3ccccc3s2)c2nonc2c1[N+](=O)[O-]	.	52.4*
COc1ccc(OCCOC(=O)c2ccc(-n3cnnn3)cc2)cc1	10.4	8.4
COCCN1CCN(c2cc(-c3ccccc3)nc3cc(-c4cccc(F)c4)nn23)CC1	.	73.8*
Cc1nc2ccc(-c3ccccc3)cc2o1	4.7	32.4*
CCN(CC)CCN1C(=O)c2ccccc2NC1c1ccc(N(C)C)cc1 (stereo unspecified)	.	-8.6
Cc1c(C(=O)N2CCCC2)sc(NC(=O)c2ccc(Cl)cc2)c1C#N	71.4*	7.5
COc1ccc(C(=S)N2CCNCC2)cc1	18.3	27.2
CCOCC(=O)Nc1cccc(NC(C)=O)c1	72.2*	-0.3
CCCCN1C(=O)CN(CCc2ccccc2)C(=O)C1c1ccc(OC)cc1 (stereo unspecified)	58.0*	1.3
CCOc1cc(-c2nc(-c3ccc(C)nc3OCC)no2)cc(OCC)c1OCC	56.4*	.
CSc1ccccc1-n1nnnc1SCC(=O)Nc1ccccc1C	.	17.7
O=c1[nH]c(NC2CCCCC2)nnc1Cc1ccccc1	10.6	16.5
Cc1csc(C(C#N)C(=O)c2cc3ccccc3o2)n1 (stereo unspecified)	.	16.0
SMILES	eIF2B yeast act	Yeast growth tox
COC(=O)c1cc2ccccc2oc1=O	23.1	4.5
COc1ccc(CCNC(=O)CN(C2CCCCC2)S(C)(=O)=O)cc1	-3.3	15.1
Oc1cc(Cc2ccccc2)cnc1CN1CCCCC1	56.3*	-15.4
COc1ccccc1-n1nc(C(=O)Nc2ccc3c(c2)OCO3)c2ccccc2c1=O	50.2*	-13.2
COc1cc2[nH]c(=S)n(N(C(C)=O)C(C)=O)c(=O)c2cc1OC	.	26.6
Cc1c(C(N)=O)sc2nc(-c3ccccc3)cn12	17.5	6.6
COc1ccc(CC(=O)Nc2ccc(S(=O)(=O)Nc3cc(C)on3)cc2)cc1	14.3	12.3
COc1cc(C(=O)Nc2sc(C(=O)N3CCOCC3)c(C)c2C#N)cc(OC)c1OC	16.4	-7.8
O=C(Nc1ccc(C2CCCCC2)cc1)C1CCCN(c2ncccn2)C1 (stereo unspecified)	29.1	-19.7
CCCc1nnc(NC(=O)CN2C(=O)c3ccccc3C2=O)s1	19.9	16.9
O=C(CSc1nnc(-c2ccccc2F)o1)OCc1ccccc1	18.9	.
O=C(NC1CCCC1)C1CCCN1C(=O)Nc1ccccc1 (stereo unspecified)	-5.6	-22.9
COc1cccc(NC(=O)CN(c2ccc(C)cc2)S(=O)(=O)c2c(C)nn(C)c2C)c1	53.0*	0.8
CN(Cc1ccccc1)C1CC(=O)N(c2ccc(C(=O)O)cc2)C1=O (stereo unspecified)	-7.3	-0.6
O=C(CN(Cc1ccc2c(c1)OCO2)C(=O)CNS(=O)(=O)c1ccccc1)NCC1CCCO1 (stereo unspecified)	20.3	15.6
CCCN(CCC)C(=O)CP(=O)(c1ccccc1)c1ccccc1	15.4	21.9
O=C(Nc1cccnc1)c1cc2nc(C3CC3)cc(C(F)(F)F)n2n1	-0.5	4.2
CCOc1cc(C2CC(=O)Nc3cc(C)c(C)cc32)ccc1O (stereo unspecified)	25.1	28.3
CCCC1COC(Cn2cncn2)(c2ccc(C)cc2)O1 (stereo unspecified)	92.4	93.4*
N/C(Cc1ccc([N+](=O)[O-])cc1)=N\OC(=O)c1ccc([N+](=O)[O-])cc1	15.8	5.4
Brc1ccc(CN2CCSCC2)cc1	10.8	8.8
CCCc1[nH]nc2c1C(c1ccc(OC(=O)N3CCOCC3)c(OC)c1)C(C#N)=C(N)O2 (stereo unspecified)	11.8	6.0
Cc1cc(-c2nn3c(-c4ccccc4)nnc3s2)c2ccccc2n1	13.0	-5.5
COc1ccc(C2C(C(=O)Nc3cccc(C)n3)c3ccccc3C(=O)N2C)cc1OC (stereo unspecified)	26.4	0.8
CN1CCN(C(=O)CSc2nc(-c3ccncc3)ccc2C#N)CC1	71.2*	12.1
O=C(Cc1ccccc1)N(c1ccc(F)cc1)C1C=CS(=O)(=O)C1 (stereo unspecified)	56.1*	7.3
COc1ccc(S(=O)(=O)Nc2ccc(C)cc2)cc1OC	26.5	-9.1
CNC(=O)CN(C1CCCCC1)S(=O)(=O)c1ccc(F)cc1	29.6	10.4
O=C(Cc1ccc(F)cc1)N(c1ccc(F)cc1)C1C=CS(=O)(=O)C1 (stereo unspecified)	-25.9	-1.3
